# Measurements reported in PMC9065697 (RSC Advances, 2019).
# Peptide text beside a SMILES is read from it. * marks the point of attachment. X1 = O=C(c1ccc(Oc2ccc3c4nc5nc(nc6[nH]c(nc7nc(nc([nH]4)c3c2)-c2ccccc2-7)c2ccccc62)-c2ccccc2-5)cc1)*
# Legend:
# [1] = reference standard in DMF; cited from earlier work
# [2] = reference standard in DMF; cited from earlier work; remark: listed apart in the source
# [3] = Solubility and aggregation state; type: physicochemical; details: 2 μM in DMF and in PBS with 0.01% Tween 80 (v/v); intense, sharp Q band at 672 nm (DMF) or 680 nm (PBS); UV-Vis
# [4] = system: HT29 human colorectal adenocarcinoma cells; assay: Cellular uptake by confocal fluorescence microscopy; type: cell-based; details: 2 μM for 10 min at 37 °C, then 6 h in drug-free medium at 4 °C
# Summary of the method: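 HT29 cells (about 2 × 10^5, RPMI with 10% FBS) were seeded on confocal dishes and left overnight at 37 °C, 5% CO2. They were exposed to 2 μM test compound for 10 min at 37 °C, washed three times with PBS, then held in drug-free medium for 6 h at 4 °C or 37 °C. Bright-field and fluorescence images were taken by confocal microscopy.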
# [5] = system: HT29 cells; assay: Photocytotoxicity, MTT assay; type: cell-based, human; details: absence of light, both incubation conditions
# Summary of the method: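 HT29 cells (1 × 10^4 per well) were plated overnight. A DMSO stock of test compound was diluted in medium and applied for 10 min at 37 °C. Cells were rinsed with PBS, refed, and held 0 or 6 h with no red-light illumination. MTT (3 mg mL−1 in PBS) was added for 4 h, DMSO added, and A490 read. Viability is relative to compound-free control wells, averaged over 4 data points.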
# [6] = system: HT29 tumour-bearing nude mice; assay: In vivo biodistribution by near-infrared fluorescence imaging; parameters: species or system mouse; details: 20 nmol intravenous; for Fluorescence intensity in the tumour area over time: imaged over 48 h, four mice per conjugate
# Summary of the method: (§1)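 Female Balb/c nude mice (20–25 g) carried subcutaneous HT29 tumours on the back (about 1 × 10^7 cells in HBSS) grown to 60–100 mm3. They received 20 nmol test compound in water with 1% DMSO by tail-vein injection. NIR imaging (ex 680 nm, em ≥700 nm) ran from pre-dose to 48 h. At 48 h, tumour, heart, lung, spleen, kidney and liver were assayed for fluorescence per unit area and reported as tumour/organ ratio. Data are mean ± SD, n = 4.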
# [7] = as above; parameters: species or system mouse; details: mouse, in vivo, iv, 20 nmol
# Summary of the method: as §1
# [8] = system: HT29 cells; assay: Annexin V-GFP/PI costaining assay; type: cell-based, human; details: 0.5 μM for 10 min
# [9] = system: A431 human epidermoid carcinoma cells; details: read-out: IC50 (photocytotoxicity); cited from earlier work
compound,measurement,setting,value
"[Zn+2].c1ccc2c(c1)-c1nc-2nc2[n-]c(nc3nc([n-]c4nc(n1)-c1ccccc1-4)-c1ccccc1-3)c1ccccc21 [ZnPc, zinc(II) phthalocyanine]",Singlet oxygen quantum yield ΦΔ,[1],0.56
same,Fluorescence quantum yield ΦF,[2],0.28
N=C(N)NCCC[C@H](NC(=O)[C@@H](N)CCC(N)=O)C(=O)N[C@@H](Cc1c[nH]cn1)C(=O)N[C@@H](CCCCN)C(=O)N1CCC[C@H]1C(=O)N[C@@H](CCCNC(=N)N)C(=O)N[C@@H](CCC(=O)O)C(=O)NCC(=O)NCC(=O)NCC(=O)NCC(=O)N[C@@H](CO)C(=O)N[C@@H](CCCCNC(=O)c1ccc(Oc2ccc3c4nc5nc(nc6[nH]c(nc7nc(nc([nH]4)c3c2)-c2ccccc2-7)c2ccccc62)-c2ccccc2-5)cc1)C(N)=O [compound 4] (H-QRHKPREGGGGSK(X1)-NH2),Solubility and aggregation state from the Q band,[3],soluble and remained non-aggregated in both media
same,Internalisation on post-incubation at 4 °C,[4],internalisation was not significant
same,Dark toxicity,[5],did not show significant dark toxicity
same,Fluorescence intensity in the tumour area over time,[6],increased along with time
same,tissue to tissue ratio at 48 h,[7],< 1
same,"Cell-death pathway, PDT effect on the cell membrane","[8]; irradiated immediately (λ > 610 nm, 18 mW cm^-2, 20 min)",cell necrosis
same,"Cell-death pathway, PDT effect after internalisation","[8]; then 6 h post-incubation before irradiation (λ > 610 nm, 18 mW cm^-2, 20 min)",mainly through apoptosis
EPRQRHKGGGGSK [compound 5],Tumour selectivity (tumour/organ ratio) compared with conjugate 4,"[6]; ex vivo at 48 h, four mice",consistently lower for all the organs
same,Fluorescence intensity in the tumour area over time,[6],remained weak throughout the period
GYHWYGYTPQNVI [GE11 conjugate],IC50,[9],14 µM
